Measured values published in ChEMBL document CHEMBL5131377, “Structure-Activity Relationship Studies of Trisubstituted Isoxazoles as Selective Allosteric Ligands for the Retinoic-Acid-Receptor-Related Orphan Receptor γt” (J Med Chem, 2021).

Assays:
[1] = Stability in human plasma assessed as parent compound remaining at 5 uM measured after 1 hr by LC-MS/MS analysis relative to control; assay type: ADME, cell-free; conditions: read-out: Stability
How it was run: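 Compound at 5 μM incubated 1 h at 37 °C in 50% human plasma in PBS; % remaining determined by LC–MS.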

[2] = Microsomal stability in human liver microsomes assessed as intrinsic clearance at 1 uM measured up to 50 mins in presence of NADPH by LC-MS/MS analysis; assay type: ADME, Microsome
How it was run: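 Oxidative stability in NADPH-supplemented human liver microsomes; compound at 1 μM, depletion followed by LC–MS/MS for up to 50 min at 37 °C. Intrinsic clearance calculated from half-life, assay volume and microsomal protein amount (μL/min/mg).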

[3] = Kinetic aqueous solubility of compound in HEPES buffer at pH 7.4 at 500 uM measured after 90 mins by spectrophotometry analysis; assay type: physicochemical
How it was run: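 Compound-saturated HEPES buffer (pH 7.4, from DMSO stocks, 500 μM) shaken 90 min at room temperature, filtered, then diluted with an equal volume of acetonitrile.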

[4] = Permeability of the compound at 500 uM after 20 hrs by PAMPA; assay type: ADME
How it was run: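 Artificial membrane permeation with 500 μM compound in the donor compartment; after 20 h, receiver wells read by spectrophotometry and % flux derived by normalizing to flux across a blank filter.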

SMILES | remaining at 1 h, 5 µM [1] | CLH [2] | Kinetic_solubility [3] | permeability [4]
O=C(O)c1ccc(OCc2c(-c3c(Cl)cccc3C(F)(F)F)noc2-c2cc[nH]c2)cc1F | 97.1% | 77 µL/min/mg | 445 µM | 37.3%
O=C(O)c1ccc(OCc2c(-c3c(Cl)cccc3C(F)(F)F)noc2-c2cc[nH]c2)cc1 | 74.2% | 57.8 µL/min/mg | 436 µM | 40.9%
O=C(O)c1ccc(NCc2c(-c3c(Cl)cccc3C(F)(F)F)noc2-c2cc[nH]c2)cc1 | 79.1% | 31.2 µL/min/mg | 460 µM | 36.1%
O=C(O)c1ccc(OCc2c(-c3c(Cl)cccc3C(F)(F)F)noc2-c2cn[nH]c2)cc1 | 100% | 8.8 µL/min/mg | 476 µM | 23%
O=C(O)c1ccc(/C=C/c2c(-c3c(Cl)cccc3C(F)(F)F)noc2-c2cc[nH]c2)cc1 | 59.5% | 69 µL/min/mg | 392 µM | 40.3%
O=C(O)c1ccc(-c2nn(C(=O)c3c(Cl)cccc3C(F)(F)F)c3ccccc23)cc1 | 95.5% | 0.4 µL/min/mg | 423 µM | 29.7%
O=C(O)c1ccc(OCc2c(-c3c(Cl)cccc3C(F)(F)F)noc2-c2ccc[nH]2)cc1 | 89.5% | 68 µL/min/mg | 421 µM | 50.5%
